TPT1 inh – blocks Candida albicans tRNA 2'-phosphotransferase | recombinant caTPT1, FP RNA substrate dephosphorylation | inhibition, % at 5 µM | hit rate 0.81% among 300,000 | AID 1962;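 active = inhibition above the mean of all tested compounds plus 3 SD, set per screening campaign, cut at about 24% in these data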;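 also: plate controls were DMSO alone for no effect and ferristatin control at 100 nM for full effect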
CSN inh – CSN deneddylation inhibition; Q92905; Purified CSN, SCF-Nedd8-OG deneddylation, fluorescence polarization; hit rate 0.38% among 360,000; inhibition, % at 12.5 µM;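 active = pattern-corrected inhibition above about 35%, with an unprinted fluorescence ratio check between 0.5 and 1.5, limit read from the data, passing the limit was not always enough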;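 also: 0% = enzyme with substrate and 100% = substrate without enzyme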
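Material: human Csn5 produced in HEK293T cells; Input: enzyme 0.24 nM; Reagent: SCFSkp2-Nedd8OG substrate at 10 nM final; Dosing: 12.5 µM compound; Incubation: 90 min reaction at room temperature; Detection: fluorescence polarization of the substrate; Evaluation: % inhibition of substrate cleavage by Csn5; Control set: substrate-only high control, full reaction low control.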
HNF4A DNA FP – change in binding of human HNF4 alpha to DNA; P41235; HNF4a-FITC DNA binding, fluorescence polarization, 1 h; hit rate 0.3% among 360,000; activity change, % at 10 µM; in the data active = activity change above about 30%, passing the limit was not always enough
Target sequence (P41235 whole entry, looked up): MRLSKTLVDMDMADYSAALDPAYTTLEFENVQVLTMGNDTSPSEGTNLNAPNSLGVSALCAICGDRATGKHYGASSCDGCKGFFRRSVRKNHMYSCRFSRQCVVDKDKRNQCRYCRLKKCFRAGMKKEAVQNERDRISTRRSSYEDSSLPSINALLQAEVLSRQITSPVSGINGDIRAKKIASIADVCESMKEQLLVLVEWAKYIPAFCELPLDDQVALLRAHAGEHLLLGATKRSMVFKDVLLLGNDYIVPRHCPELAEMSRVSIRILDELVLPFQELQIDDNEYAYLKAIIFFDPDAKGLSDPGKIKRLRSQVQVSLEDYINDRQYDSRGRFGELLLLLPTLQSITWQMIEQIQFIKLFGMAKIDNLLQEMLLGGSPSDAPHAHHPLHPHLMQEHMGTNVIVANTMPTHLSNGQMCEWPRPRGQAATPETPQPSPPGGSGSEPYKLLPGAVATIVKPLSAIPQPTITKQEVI
Rpn11 block – inhibitors of human proteasome Rpn11; AID 588493; hit rate 0.59% among 360,000; O00487; inhibition, % at 20 µM; human 26S proteasome, Ub4-pepOG fluorescence polarization; 20S core pre-blocked with epoxomicin;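 active = inhibition at 20 µM, scaled to each plate's controls, above about 33%, limit read from the data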
* = called active by the depositor; . = not tested or not shown. A selection: hits, their analogues and other compounds. The true share with any hit is near 1.5%.

SMILES | TPT1 inh | CSN inh | HNF4A DNA FP | Rpn11 block
Nc1nc(-c2ccc(Oc3ccccc3)cc2)c(CC(=O)O)s1 | . | 42* | 11 | .
O=C1c2ccccc2N[C@@H]2C=CC[C@@H]2N1O | . | -1 | 3 | 3
N#C/C(=C(/O)c1ccccc1F)c1nc2cc(C(F)(F)F)ccc2s1 | -4 | 9 | 15 | 33*
COc1ccccc1OCCOc1ccc(/C=C2/C(=N)N3OC(C)=CC3=NC2=O)cc1OC | 2 | 50* | 1 | 16
COc1ccc(-c2csc(NC(=O)CSc3nc(C)cs3)n2)cc1 | 1 | -2 | -2 | 6
CC1(Cc2cc(Cl)ccc2C(F)(F)F)C(=O)Nc2cc(C(F)(F)F)ccc21 (centres undefined) | . | 4 | -7 | 3
CCC(=O)OC1(C)C(=O)C=C2C=C(c3ccsc3)OC=C2C1=O (centres undefined) | 13 | 26 | 8 | 16
CC(O)CNc1ccc([N+](=O)[O-])cc1S(=O)(=O)N1CCOCC1 (centres undefined) | -1 | -10 | -3 | -2
CC(C)(C)[C@H]1CCC(=O)N([C@H](CN=[N+]=[N-])Cc2ccccc2)CC1 | -7 | 1 | 0 | -1
CCNC(=S)N1CCNC(=O)C1CC(=O)OC (centres undefined) | 1 | 81* | 2 | 14
COc1ccc(-c2ccc3c(=O)cc(-c4ccsc4)oc3c2)cn1 | . | 104* | 63* | .
O=[N+]([O-])c1cccc(/C=N\N2CCN(Cc3ccccc3Cl)CC2)c1 | 4 | -6 | 42* | 16
CCOC(=O)c1c(NC(=O)CSc2cccc[n+]2[O-])sc(C(=O)Nc2ccccc2)c1C | 17 | 105* | 6 | 17
Cc1ccc(S(=O)(=O)CCC(=O)OC(C)C(=O)N2CCc3ccccc32)cc1 (centres undefined) | 0 | 40* | 4 | 4
Cc1noc(C)c1C(=O)OCC(=O)/C=C1/N(C)c2ccccc2C1(C)C | . | 7 | 2 | 2
N#Cc1c(NC(=S)NC(=O)c2ccccc2)sc2c1CCN(CCc1ccccc1)C2 | 98* | . | . | .
CCOc1ccc(OCc2ccc(C(=O)N3CCCCC3)o2)cc1 | -4 | -3 | 36* | 0
Cc1ccc(S(=O)(=O)N(C)C)cc1NC(=O)CN1C(=O)NC2(CCCCCC2)C1=O | 3 | -3 | 1 | 1
Cc1ccccc1CCNC(=O)c1ccc(Cl)c(S(=O)(=O)N2CC(C)OC(C)C2)c1 (centres undefined) | . | -2 | 14 | 12
Cc1ccc(NC(=O)/C(C#N)=C/c2ccc(C)s2)c(C)c1 | -4 | 70* | 63 | .
COc1cccc(C2C(C#N)=C(N)Oc3cc(C)n(Cc4ccco4)c(=O)c32)c1 (centres undefined) | 4 | 23 | 2 | 34
COc1ccc(CC2(CO)COc3ccccc3C2=O)cc1 (centres undefined) | -1 | 5 | 2 | 0
CSCCC(NC(=O)c1ccco1)C(=O)NCc1ccc2c(c1)OCO2 (centres undefined) | . | -3 | 0 | 2
CCCCCN1CC(=O)N2Cc3[nH]c4ccccc4c3C[C@H]2C1=O | -4 | -10 | 1 | 7
CCNC(=O)CN(C1CCCCC1)S(=O)(=O)c1ccc(F)cc1 | 0 | 4 | 37* | .
SMILES | TPT1 inh | CSN inh | HNF4A DNA FP | Rpn11 block
Cc1ccnc(NS(=O)(=O)c2ccc(NC(=O)c3cc(-c4ccccc4)nc4ccccc34)cc2)n1 | 1 | 3 | 8 | 22
CCCCSc1nnc(-c2ccc(OC)cc2)n1C | -3 | 4 | -1 | -4
CC(C)N1CCC(C)(C(=O)Nc2ccc(-n3cccc3)cc2)C1 (centres undefined) | . | -4 | -1 | 4
CC1(OC(=O)CCc2ccccc2)C(=O)C=C2C=C(c3ccc(C#N)cc3)N(CCc3c[nH]c4ccccc34)C=C2C1=O (centres undefined) | 3 | 7 | 6 | 3
C[C@H]1O[C@H](C2CCCC2)CC2=C1C(=O)OC(C)(C)O2 | . | 1 | 4 | .
O=[N+]([O-])c1ccc(N/N=C/c2ccc(OCc3cccc4ccccc34)cc2)nc1 | 14 | 70* | 35* | .
CCOC(=O)C1CCN(c2ncnc3c2cnn3C)CC1 | 4 | -2 | 101* | 8
Cc1cc(C(=O)Cn2cnc3ccc(Cl)cc3c2=O)c(C)n1C1CC1 | . | -6 | 3 | 0
O=c1cc(-c2ccccc2Cl)oc2c(NS(=O)(=O)c3cc(Cl)cc(Cl)c3O)ccc(O)c12 | 2 | 47* | -22 | 10
CCOC(=O)C1(C)CCN1C(=O)/C=C/c1ccccc1 (centres undefined) | . | 5 | -1 | 4
Cc1cc(C(=O)COC(=O)c2cc(Cl)c(O)c(Cl)c2)c(C)n1C | . | 42* | -23 | -31
COCCN1C(=O)CCC1(C)C(=O)NC1CCCCC1 (centres undefined) | . | 121* | -1 | 0
CCOC(=O)c1sc(Nc2ccc(Br)cc2)nc1C | 3 | 5 | 3 | -6
COc1ccc(-c2nnc(SCc3csc(N)n3)n2C)cc1 | -1 | -5 | 37* | 5
COc1ccc(/C=C(\C#N)C(=O)Nc2cccnc2)cc1 | -4 | -6 | 4 | 1
COC(=O)C1=C(O)/C(=C\c2ccc(CNC(=O)C(=O)Nc3ccc(C)cc3)o2)N=C1C | -4 | 36* | 0 | 1
COCCn1c(SCc2nc3ccccc3c(=O)[nH]2)nc2ccccc2c1=O | -1 | 9 | 3 | -6
O=c1ccc(-c2ccc(S(=O)(=O)NCc3cccc(Br)c3)s2)n[nH]1 | -2 | -4 | 36* | -5
CC1Cc2c([nH]c3ccccc23)C(=O)N1 (centres undefined) | 3 | 1 | 0 | 1
CN1/C(=C\C(=O)c2ccco2)C(C)(C)c2ccccc21 | 1 | 34 | 42* | .
Cc1cc(C)c(NS(=O)(=O)c2ccc3c(c2)oc(=O)n3C)c(C)c1 | . | 2 | -3 | 1
O=C(N[C@H]1c2ccccc2C[C@H]1O)[C@H]1O[C@@H](n2ccc(=O)[nH]c2=O)[C@H](O)[C@@H]1O | . | 1 | 4 | -2
Cn1c(N)c(C(=O)COC(=O)c2ccc([N+](=O)[O-])o2)c(=O)n(C)c1=O | -3 | 1 | -2 | 4
CCC(=O)Oc1ccc(C(=O)Nc2ccc3c(c2)C(=O)N(C2CCCCC2)C3=O)cc1 | -2 | -1 | 39* | -2
CCCCCCC(C)n1cc(C(C)=O)c(=O)[nH]c1=O (centres undefined) | 1 | 50* | 0 | 2
